# According to ChEMBL document CHEMBL1139743, “Synthesis and antihyperlipidemic activity of novel glycosyl fructose derivatives” (2006):
# Assays:
# Format in all cases: functional, Mesocricetus auratus
# [1] = tested on: Syrian golden hamster; assay: Antihyperlipidemic activity measured by glycerol level in golden syrian hamster at 100 mg/kg, po
# Method in brief: (§1)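 High-fat-diet hyperlipidemic male golden Syrian hamsters (120–130 g, n=8 per group) were dosed orally in water vehicle on days 4–10; water-only HFD hamsters served as controls. On day 10, nonfasted blood was drawn into tubes containing 120 µL NaF (4.5 mg/mL) and chilled to 0 C for 15 min. Glycerol and free fatty acids were assayed in this NaF plasma on a clinical chemistry analyser.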
# [2] = tested on: Syrian golden hamster; assay: Antihyperlipidemic activity measured by HDL/total cholesterol ratio in golden syrian hamster at 100 mg/kg, po
# Method in brief: (§2)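 Male golden Syrian hamsters (120–130 g), 8 per group, made hyperlipidemic on high fat diet with free access to diet and water throughout. Compound given orally in water from day 4 to day 10 (7 days); HFD hamsters given water only served as controls. On day 10, blood from nonfasted animals was drawn and cooled to 0 C for 15 min. Triglycerides, total cholesterol and HDL cholesterol were measured the same day in plasma without NaF using enzymatic kits.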
# [3] = tested on: Syrian golden hamster; assay: Antihyperlipidemic activity measured by increase in HDL level in golden syrian hamster at 100 mg/kg, po relative to control; method in brief: as §2
# [4] = tested on: Syrian golden hamster; assay: Antihyperlipidemic activity measured by HDL level in golden syrian hamster at 100 mg/kg, po; method in brief: as §2
# [5] = tested on: Syrian golden hamster; assay: Antihyperlipidemic activity measured by decrease in triglyceride level in golden syrian hamster at 100 mg/kg, po relative to control; set-up: scale not given: the % may be the effect or the level left; method in brief: as §2
# [6] = tested on: Syrian golden hamster; assay: Antihyperlipidemic activity measured by increase in cholesterol level in golden syrian hamster at 100 mg/kg, po relative to control; method in brief: as §2
# [7] = tested on: Syrian golden hamster; assay: Antihyperlipidemic activity measured by triglyceride level in golden syrian hamster at 100 mg/kg, po; method in brief: as §2
# [8] = tested on: Syrian golden hamster; assay: Antihyperlipidemic activity measured by cholesterol level in golden syrian hamster at 100 mg/kg, po; method in brief: as §2
# [9] = tested on: Syrian golden hamster; assay: Antihyperlipidemic activity measured by free fatty acid level in golden syrian hamster at 100 mg/kg, po; method in brief: as §1
# [10] = tested on: Syrian golden hamster; assay: Antihyperlipidemic activity measured by decrease in HDL/total cholesterol ratio in golden syrian hamster at 100 mg/kg, po relative to control; set-up: scale not given: the % may be the effect or the level left; method in brief: as §2
# [11] = tested on: Syrian golden hamster; assay: Antihyperlipidemic activity measured by decrease in free fatty acid level in golden syrian hamster at 100 mg/kg, po relative to control; set-up: scale not given: the % may be the effect or the level left; method in brief: as §1
# [12] = tested on: Syrian golden hamster; assay: Antihyperlipidemic activity measured by increase in free fatty acid level in golden syrian hamster at 100 mg/kg, po relative to control; method in brief: as §1
# [13] = tested on: Syrian golden hamster; assay: Antihyperlipidemic activity measured by increase in glycerol level in golden syrian hamster at 100 mg/kg, po relative to control; method in brief: as §1
# [14] = tested on: Syrian golden hamster; assay: Antihyperlipidemic activity measured by increase in HDL/total cholesterol ratio in golden syrian hamster at 100 mg/kg, po relative to control; method in brief: as §2
# [15] = tested on: Syrian golden hamster; assay: Antihyperlipidemic activity measured by decrease in cholesterol level in golden syrian hamster at 100 mg/kg, po relative to control; set-up: scale not given: the % may be the effect or the level left; method in brief: as §2
# [16] = tested on: Syrian golden hamster; assay: Antihyperlipidemic activity measured by increase in HDL/total cholesterol ratio in golden syrian hamster at 25 mg/kg relative to control; method in brief: as §2
# [17] = tested on: Syrian golden hamster; assay: Antihyperlipidemic activity measured by HDL/total cholesterol ratio in golden syrian hamster at 25 mg/kg; method in brief: as §2
# [18] = tested on: Syrian golden hamster; assay: Antihyperlipidemic activity measured by decrease in triglyceride level in golden syrian hamster at 25 mg/kg relative to control; set-up: scale not given: the % may be the effect or the level left; method in brief: as §2
# [19] = tested on: Syrian golden hamster; assay: Antihyperlipidemic activity measured by triglyceride level in golden syrian hamster at 25 mg/kg; method in brief: as §2
# [20] = tested on: Syrian golden hamster; assay: Antihyperlipidemic activity measured by decrease in glycerol level in golden syrian hamster at 25 mg/kg relative to control; set-up: scale not given: the % may be the effect or the level left; method in brief: as §1
# [21] = tested on: Syrian golden hamster; assay: Antihyperlipidemic activity measured by cholesterol level in golden syrian hamster at 25 mg/kg; method in brief: as §2
# [22] = tested on: Syrian golden hamster; assay: Antihyperlipidemic activity measured by HDL level in golden syrian hamster at 25 mg/kg; method in brief: as §2
# [23] = tested on: Syrian golden hamster; assay: Antihyperlipidemic activity measured by decrease in cholesterol level in golden syrian hamster at 25 mg/kg relative to control; set-up: scale not given: the % may be the effect or the level left; method in brief: as §2
# [24] = tested on: Syrian golden hamster; assay: Antihyperlipidemic activity measured by free fatty acid level in golden syrian hamster at 25 mg/kg; method in brief: as §1
# [25] = tested on: Syrian golden hamster; assay: Antihyperlipidemic activity measured by glycerol level in golden syrian hamster at 25 mg/kg; method in brief: as §1
# [26] = tested on: Syrian golden hamster; assay: Antihyperlipidemic activity measured by increase in HDL level in golden syrian hamster at 25 mg/kg relative to control; method in brief: as §2
# [27] = tested on: Syrian golden hamster; assay: Antihyperlipidemic activity measured by decrease in glycerol level in golden syrian hamster at 100 mg/kg, po relative to control; set-up: scale not given: the % may be the effect or the level left; method in brief: as §1
# [28] = tested on: Syrian golden hamster; assay: Antihyperlipidemic activity measured by decrease in free fatty acid level in golden syrian hamster at 25 mg/kg relative to control; set-up: scale not given: the % may be the effect or the level left; method in brief: as §1
SMILES,Activity [1] [mM],Ratio [2],Activity [3] [%],Activity [4] [mM],Activity [5] [%],Activity [6] [%],Activity [7] [mM],Activity [8] [mM],Activity [9] [µM],Activity [11] [%],Activity [14] [%],Activity [15] [%],Activity [27] [%],further results
OC[C@H]1O[C@@H](O[C@H]2[C@H](O)[C@@H](CO)O[C@]2(O)CO)[C@H](O)[C@@H](O)[C@H]1O,0.82,0.21,16,3.6,52,52,6.88,17.59,450,38,–,–,–,Activity [10]: 22%
C[C@@H]1O[C@@H](O[C@H]2[C@H](O)[C@@H](CO)O[C@]2(O)CO)[C@H](O)[C@H](O)[C@H]1O,1.11,0.35,–,3.1,–,–,14.17,8.82,833.12,–,30,24,–,Activity [12]: 15%; Activity [13]: 32%
OC[C@H]1O[C@](O)(CO)[C@@H](O[C@@H]2O[C@H](CO)[C@@H](O[C@H]3O[C@H](CO)[C@@H](O)[C@H](O)[C@H]3O)[C@H](O)[C@H]2O)[C@@H]1O,0.82,0.3,11,3.43,11,–,12.76,11.38,726.74,–,12,–,–,–
OC[C@H]1O[C@@H](O[C@H]2[C@H](O)[C@@H](O)[C@H](O[C@H]3[C@H](O)[C@@H](CO)O[C@]3(O)CO)O[C@@H]2CO)[C@H](O)[C@@H](O)[C@H]1O,0.75,0.34,15,3.55,47,–,7.61,10.55,670.62,8,25,9,11,Activity [16]: 11%; Ratio [17]: 0.3; Activity [18]: 44%; Activity [19]: 7.96 mM; Activity [20]: 17%; Activity [21]: 11.02 mM; Activity [22]: 3.28 mM; Activity [23]: 5%; Activity [24]: 0.572 mM; Activity [25]: 0.7 mM; Activity [26]: 5%; Activity [28]: 21%
OC[C@H]1O[C@@](CO)(O[C@H]2O[C@H](CO)[C@@H](O)[C@H](O)[C@H]2O)[C@@H](O[C@H]2O[C@H](CO)[C@@H](O)[C@H](O)[C@H]2O)[C@@H]1O [MELEZITOSE],0.71,0.38,59,4.95,51,12,6.98,13,510.7,30,41,–,15,–
OC[C@H]1O[C@H](OC[C@H]2O[C@H](O[C@]3(CO)O[C@H](CO)[C@@H](O)[C@@H]3O)[C@H](O)[C@@H](O)[C@@H]2O)[C@H](O)[C@@H](O)[C@H]1O [RAFFINOSE],0.86,0.45,10,3.41,44,–,8.06,7.55,540.49,25,66,35,–,–
